Bioassay records deposited in PubChem BioAssay by several laboratories.
Compounds with a hit are over-represented: about 12% of the library has one in this group of screens.
ROMK mod: human ROMK K+ channel modulation, primary screen | Tet-inducible ROMK, thallium flux fluorescence; actives lie on both sides | B-score at 10 µM | 130,000 compounds, 2% hits | AID 1918;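 active means signal ratio slope over the read window, or its plate-corrected B-score, at least 3 SD from the plate mean, either direction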;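 further: B-score of the F/F0 ratio slope over 7 to 12 s after thallium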
Target sequence (P48048 whole entry, looked up): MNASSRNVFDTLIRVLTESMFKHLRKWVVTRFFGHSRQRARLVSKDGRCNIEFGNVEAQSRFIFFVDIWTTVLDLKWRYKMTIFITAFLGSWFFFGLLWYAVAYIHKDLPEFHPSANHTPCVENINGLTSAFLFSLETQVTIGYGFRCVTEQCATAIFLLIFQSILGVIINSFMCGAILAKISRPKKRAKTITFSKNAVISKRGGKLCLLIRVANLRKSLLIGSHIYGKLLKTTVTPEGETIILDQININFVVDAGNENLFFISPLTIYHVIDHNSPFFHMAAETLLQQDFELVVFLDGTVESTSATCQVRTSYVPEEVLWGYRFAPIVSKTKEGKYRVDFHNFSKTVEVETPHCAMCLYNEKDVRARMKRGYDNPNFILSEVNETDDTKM
Diaphorase act: activates diaphorase or chemically reduces, flagging diaphorase assay artifacts. Diaphorase/resazurin coupled assay, resorufin fluorescence, 16 min; stronger effect = higher value; 1 = vehicle wells, 0 = NADH-free wells. activation factor at 20 µM. 190,000 compounds, 0.005% hits. AID 1229;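 active means diaphorase activity raised at least twofold by the compound at 20 µM; inactive means activation factor below 2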
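Measured by – red resorufin fluorescence at 544/590 nm excitation/emission · Test system – Clostridium kluyveri diaphorase, purified enzyme · Incubation – reaction time 16 min, room temperature · Buffer or medium – 50 mM HEPES pH 7.4 with 4.542 mM MgCl2, 0.005% Tween 20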
WT yeast gro inh: growth inhibition of WT yeast, mitochondrial fusion screen. mitochondrial fusion phenotypic screen, WT strain. inhibition, % at 10 µM. 190,000 compounds, 2.1% hits; in the data active means inhibition above about 58%; tested in S. cerevisiae
Diaphorase inh: diaphorase inhibition or chemical oxidation counter-screen | AID 1217 | 190,000 compounds, 0.69% hits | inhibition, % at 20 µM | diaphorase resazurin-to-resorufin fluorescence, NADH, 16 min; bacterial (C. kluyveri) enzyme, not human;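 active means primary screen inhibition at 20 µM above a set limit, cut at about 50% in these data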
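Benchmarks: positive control wells lacking NADH, neutral wells with DMSO only. System: bacterial diaphorase enzyme (C. kluyveri). Input: 0.14 U/mL diaphorase, enzyme working solution. Detection: resorufin fluorescence, excitation 544 nm, emission 590 nm. Times: 16-min room-temperature incubation before reading.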
L major viab: inhibitors of Leishmania major promastigote growth | inhibition, % at 10 µM | AID 1063 | Leishmania major promastigotes, resazurin fluorescence viability | 200,000 compounds, 9% hits; in the data active means inhibition above about 50%;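 further: promastigotes grown with compound for 44 hours at 28 °C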
Cl transport mod: KCC2 (human) Cl- transport modulation; Q9H2X9; KCC2 cells, thallium flux FluoZin-2 fluorescence; B-score of Tl+ flux slope (higher = more flux/activation; lower = inhibition) at 10 µM; 190,000 compounds, 2.2% hits;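 active means thallium flux slope and its plate-corrected score both differing from the plate sample mean at a set confidence after two filtering rounds, in either direction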;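 further: slope of fluorescence scaled to starting intensity during 10 to 20 s after thallium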
Of the large screens only hits and unclear results are named; the others gave an inactive call.

O=C(CCN1c2ccccc2Sc2ccccc21)Oc1ccccc1	none
CCOc1ccc(CNc2ccc(N3CCCC3)cc2)cc1	Diaphorase inh 74.7, L major viab 100.3
Cc1cccc(N2CCN(C(=O)COc3ccc4c(c3)CCC4)CC2)c1C	WT yeast gro inh 73.1 (no result: ROMK mod)
O=C1CSC(c2cccc(Cl)c2Cl)N1c1ccccn1 (stereo not drawn)	L major viab 91
CCOC(=O)c1c(C)n(C)c2ccc(OCC(O)CN3CCCCCC3)cc12 (stereo not drawn)	L major viab 97.7 (no result: ROMK mod)
CCCCS/C(=C(/C#N)C(N)=O)c1cc2c([nH]1)CCCC2	L major viab 50.7 (no result: Cl transport mod)
COc1ccc(-c2[nH]ncc2C=O)cc1OC	none
CCOc1ccc2nc(SCC(=O)N3c4ccccc4Sc4ccccc43)c(C#N)cc2c1	L major viab 62
COc1cc(C2=NOC(C(=O)Nc3cc(C)on3)C2)cc(OC)c1OC (stereo not drawn)	none (no result: ROMK mod, Diaphorase act, WT yeast gro inh, Diaphorase inh, L major viab)
CC(Cc1cccs1)NC(=S)Nc1ccc(F)cc1 (stereo not drawn)	L major viab 50.7
CC1Cc2ccccc2N1C(=S)NC(=O)c1cccc(Br)c1 (stereo not drawn)	ROMK mod 10.4, Cl transport mod 63.3
CNC(=S)N(Cc1ccc(OC)cc1)C1CC(=O)N(c2ccc(Cl)cc2)C1=O (stereo not drawn)	L major viab 52 (no result: ROMK mod)
Oc1ccc(/C=N/N2CCOCC2)c(O)c1O	Diaphorase inh 69
COc1cc2[nH]c(=O)n(C3CCCCC3)c(=O)c2cc1OC	L major viab 50 (no result: ROMK mod)
O=C(NCc1nnc(SCc2ccc(C(F)(F)F)cc2)n1-c1ccccc1)C12CC3CC(CC(C3)C1)C2	WT yeast gro inh 72
CCOc1ccc(-c2[nH]ncc2Oc2ccccc2OCC)c(O)c1	WT yeast gro inh 64.8 (no result: Cl transport mod)
COC(=O)NNC(=O)C12CC3CC(CC(C3)C1)C2	none (no result: ROMK mod)
COC(=O)/C(=C(/F)Sc1cc(C)c(O)c(C)c1)C(F)(F)F	WT yeast gro inh 94 (no result: Cl transport mod)
O=C(O)CCC(=O)N1CCN(c2nc(-c3ccccc3Cl)c3cc(Br)ccc3n2)CC1	none (no result: ROMK mod, Cl transport mod)
COC(=O)Nc1nnc(COc2ccccc2)s1	none (no result: ROMK mod, Diaphorase act, WT yeast gro inh, Diaphorase inh, L major viab)
C[C@H](CO)NC(=O)[C@@H]1C[C@H]1[C@@H](NP(=O)(c1ccccc1)c1ccccc1)c1ccccc1	none
CCC(C)Nc1nc(Cl)nc(NCCOc2ccccc2)n1 (stereo not drawn)	L major viab 80
COc1ccccc1N(C)S(=O)(=O)c1ccc(C(=O)Nc2ccc(N3CCOCC3)cc2)cc1	L major viab 99
COc1ccc(OC)c(C2CC(=O)N3CN(c4cccc(Cl)c4C)CSC3=C2C#N)c1 (stereo not drawn)	Diaphorase inh 52.2 (no result: ROMK mod, Cl transport mod)
Cc1c(CN2CCC(CO)(CCOc3ccccc3)CC2)[nH]c2c(Cl)cccc12	WT yeast gro inh 93, L major viab 100
COc1ccc(-c2noc(-c3ccccc3C(=O)Nc3cccnc3)n2)cc1	none (no result: ROMK mod)
COc1ccc(CC(=O)N2CCN(c3ccc(C4=NNC(=O)CC4C)cc3)CC2)cc1 (stereo not drawn)	none
O=C(NCc1ccccc1)NC1(C(=O)Nc2ccc3c(c2)OCCO3)CCCCC1	none (no result: ROMK mod, Cl transport mod)
Cc1ccc(C)c(N2CCN(C(=O)C(Cc3ccccc3)n3cccc3)CC2)c1 (stereo not drawn)	WT yeast gro inh 61.8 (no result: ROMK mod)
Cc1ccc(Oc2ccc(-c3nnc(-c4ccccc4)o3)cc2[N+](=O)[O-])cc1C	L major viab 60 (no result: ROMK mod)
CN(C)/N=C/c1ccc(Sc2ccc([N+](=O)[O-])cc2[N+](=O)[O-])o1	none
CN1CCN(c2nc(-c3cc4ccccc4o3)cs2)CC1	L major viab 69 (no result: ROMK mod)
CCOC(=O)c1oc2c(c1C)/C(=N/O)CCC2	none (no result: ROMK mod, Cl transport mod)
CC(Oc1ccc(Cl)cc1Cl)c1nc(-c2ccc(NC(=O)c3cccnc3)cc2)no1 (stereo not drawn)	L major viab 95
Cc1ccc(NC(=O)N(Cc2cccnc2)Cc2ccco2)cc1C	L major viab 92 (no result: ROMK mod)
C=CCNc1nc(Nc2ccc([N+](=O)[O-])cc2)nc(OC)n1	none
COc1cc(CNC2CCCCCC2)cc(OC)c1	none
Cc1nn(-c2ccccc2)c(Cl)c1/C=N/NC(=O)C1COc2ccccc2O1 (stereo not drawn)	none (no result: ROMK mod)
CCNc1nc(NCC)nc(Oc2ccc(C(=O)OC)cc2)n1	none (no result: Diaphorase act, WT yeast gro inh, Diaphorase inh, L major viab)
CN(C)c1ccc(C2CNC(c3ccc(Cl)c([N+](=O)[O-])c3)c3[nH]c4ccccc4c32)cc1 (stereo not drawn)	none (no result: ROMK mod, Diaphorase act, WT yeast gro inh, Diaphorase inh, L major viab)
Cc1onc(-c2c(F)cccc2Cl)c1C(=O)N1CCc2ccccc2C1	L major viab 100 (no result: ROMK mod)
CCn1c(=N)c(C(N)=O)cc2c(=O)n3cccc(C)c3nc21	L major viab 100 (no result: ROMK mod, Diaphorase act, WT yeast gro inh, Diaphorase inh)
CCc1ccccc1OCCCCCNCCO	L major viab 92.5
O=S(=O)(c1ccc(OCC(O)CNC23CC4CC(CC(C4)C2)C3)c(Cl)c1)N1CCOCC1 (stereo not drawn)	L major viab 94.2
c1coc(CNc2ncnc3nc[nH]c23)c1	none (no result: ROMK mod)
Cc1ccc(SCc2cc(=O)[nH]c(/N=C(\N)Nc3cccc4ccccc34)n2)cc1	none (no result: ROMK mod)
COc1ccc2nc(Sc3c([N+](=O)[O-])nc(C)n3Cc3ccccc3)[nH]c2c1	L major viab 86.9 (no result: Cl transport mod)
CCN1CCN(C2=C(Cl)C(=O)N(Cc3ccccc3)C2=O)CC1	L major viab 92 (no result: ROMK mod)
Cc1ccc(/C=N/NC(=O)c2ccccc2OCc2ccc(F)cc2)o1	none
COC(=O)N/N=C\c1ccc(-c2cc(Cl)c(Cl)cc2Cl)o1	none
CC(=O)OCCNc1cc(Sc2nc3ccccc3[nH]2)c2nonc2c1[N+](=O)[O-]	none (no result: ROMK mod)
Cc1ccc(OCCC(=O)O)cc1	none (no result: ROMK mod, Diaphorase act, WT yeast gro inh, Diaphorase inh, L major viab)
CCOc1ccc2nc(SCC(=O)Nc3ccc(S(=O)(=O)N4CCCC4)cc3)c(C)cc2c1	none (no result: ROMK mod, Diaphorase act, WT yeast gro inh, Diaphorase inh, L major viab)
COc1ccc(OC)c2c(C)cc(C)nc12	none
Cc1cc(-c2nn(-c3ccccc3F)cc2CN2CCN(c3ccccn3)CC2)c(C)s1	WT yeast gro inh 66 (no result: Cl transport mod)
O/N=C(\c1ccc(Cl)cc1Cl)c1ncc(C(F)(F)F)cc1Cl	WT yeast gro inh 85
O=C(OCC(=O)c1ccccc1Br)c1ccncc1	none
CCCC1=NN2C(=N)/C(=C\c3cc(C)n(Cc4ccccc4)c3C)C(=O)N=C2S1	none (no result: ROMK mod, Diaphorase act, WT yeast gro inh, Diaphorase inh, L major viab)
Cc1ccc(C(C(=O)NCc2ccccc2)N(Cc2cccs2)C(=O)c2ccc3c(c2)OCCO3)cc1 (stereo not drawn)	WT yeast gro inh 69
COc1ccc(OC)c(-c2csc(NC(=O)CSc3ccc([N+](=O)[O-])cc3)n2)c1	L major viab 85.3
Cc1ccc(OCc2nnc(SCc3ccc(C#N)cc3)n2-c2ccc(C)cc2)cc1	L major viab 100
